Legend:
[1] = target: T1, Transient receptor potential cation channel subfamily V member 1 (Rattus norvegicus, UniProt O35433); experiment: Inhibitory effect on capsaicin (0.5 uM)-induced calcium uptake in rat DRG neurons upon incubation at RT for 10 minutes
How it was run: (§1)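 Neonatal Sprague–Dawley rat DRG neurons, dissociated with collagenase/trypsin and cultured 3 days with 200 ng/mL NGF (cytosine arabinoside for the first 2 days), were washed in Ca/Mg-free HBSS with 10 mM HEPES at pH 7.4. They were then given 45Ca2+ (10 µCi/mL), 0.5 µM capsaicin and compound for 10 min at room temperature, SDS-lysed and scintillation-counted.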

[2] = target: T1, Transient receptor potential cation channel subfamily V member 1; experiment: Inhibitory effect on capsaicin (0.5 uM)-induced calcium uptake in rat DRG neurons upon incubation at RT for 10 minutes; NE=Not effective; how it was run: as §1
[3] = target: T2, Transient receptor potential cation channel subfamily V member 1 (Homo sapiens, UniProt Q8NER1); experiment: Concentration required to inhibit [3H]RTX radioligand binding towards transient receptor potential cation channel (subfamily V, member 1) expressed in chinese hamster ovary cells; format: cell-based, CHO
T2 sequence (Q8NER1 whole entry): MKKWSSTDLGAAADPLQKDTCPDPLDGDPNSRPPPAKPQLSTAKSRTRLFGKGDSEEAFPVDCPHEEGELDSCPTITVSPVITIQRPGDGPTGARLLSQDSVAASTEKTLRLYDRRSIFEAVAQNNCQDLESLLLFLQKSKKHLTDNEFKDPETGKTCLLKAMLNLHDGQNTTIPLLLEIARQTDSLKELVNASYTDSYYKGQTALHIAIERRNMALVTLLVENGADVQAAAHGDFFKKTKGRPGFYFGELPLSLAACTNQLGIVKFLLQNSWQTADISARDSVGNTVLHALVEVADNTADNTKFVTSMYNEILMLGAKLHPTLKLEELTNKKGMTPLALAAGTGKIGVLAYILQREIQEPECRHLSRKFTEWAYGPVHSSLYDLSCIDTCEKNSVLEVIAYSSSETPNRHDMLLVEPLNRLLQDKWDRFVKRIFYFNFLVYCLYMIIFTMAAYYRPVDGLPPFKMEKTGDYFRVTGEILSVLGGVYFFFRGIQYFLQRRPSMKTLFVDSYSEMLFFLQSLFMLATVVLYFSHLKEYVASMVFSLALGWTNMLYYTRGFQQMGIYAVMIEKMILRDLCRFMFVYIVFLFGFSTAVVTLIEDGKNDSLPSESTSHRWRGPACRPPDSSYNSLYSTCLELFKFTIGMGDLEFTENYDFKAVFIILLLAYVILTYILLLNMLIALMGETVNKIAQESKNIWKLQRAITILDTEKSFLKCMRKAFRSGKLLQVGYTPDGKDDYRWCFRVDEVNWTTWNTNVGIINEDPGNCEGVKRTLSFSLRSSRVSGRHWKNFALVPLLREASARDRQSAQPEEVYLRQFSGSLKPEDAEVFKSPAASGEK

[4] = target: T2, Transient receptor potential cation channel subfamily V member 1; experiment: Concentration required to antagonized capsaicin-induced calcium uptake at the transient receptor potential cation channel (subfamily V member 1) expressed in chinese hamster ovary cells; format: cell-based, CHO
[5] = target: T1, Transient receptor potential cation channel subfamily V member 1; experiment: Inhibitory effect on capsaicin (0.5 uM)-induced calcium uptake in rat DRG neurons upon incubation at RT for 10 minutes; NE = Not effective; how it was run: as §1

T1 sequence (O35433 whole entry): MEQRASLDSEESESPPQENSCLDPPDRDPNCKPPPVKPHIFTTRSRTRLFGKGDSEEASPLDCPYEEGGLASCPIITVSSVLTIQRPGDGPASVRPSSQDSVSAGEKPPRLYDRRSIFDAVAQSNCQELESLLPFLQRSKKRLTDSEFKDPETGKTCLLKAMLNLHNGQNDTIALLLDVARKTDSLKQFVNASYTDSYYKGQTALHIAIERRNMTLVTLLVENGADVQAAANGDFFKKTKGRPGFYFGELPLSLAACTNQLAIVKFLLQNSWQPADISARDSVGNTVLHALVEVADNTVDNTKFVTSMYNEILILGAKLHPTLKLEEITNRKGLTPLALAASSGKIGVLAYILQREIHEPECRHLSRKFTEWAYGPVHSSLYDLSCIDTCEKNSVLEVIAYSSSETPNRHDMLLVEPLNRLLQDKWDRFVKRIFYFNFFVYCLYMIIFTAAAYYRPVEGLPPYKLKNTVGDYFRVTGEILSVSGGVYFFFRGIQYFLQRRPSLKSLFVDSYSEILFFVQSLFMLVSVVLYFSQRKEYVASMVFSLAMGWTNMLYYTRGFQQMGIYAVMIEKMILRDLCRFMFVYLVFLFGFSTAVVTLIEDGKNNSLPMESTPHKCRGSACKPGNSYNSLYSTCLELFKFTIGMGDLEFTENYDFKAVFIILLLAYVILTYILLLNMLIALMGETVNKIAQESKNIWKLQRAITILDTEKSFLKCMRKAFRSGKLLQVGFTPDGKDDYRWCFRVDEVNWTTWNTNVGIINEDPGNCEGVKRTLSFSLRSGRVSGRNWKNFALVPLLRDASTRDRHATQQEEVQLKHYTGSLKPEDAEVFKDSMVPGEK

Row | Compound | IC50 [1] | also measured
1 | CS(=O)(=O)Nc1ccc(C/N=C(\S)NC(c2ccccc2)c2ccccc2)cc1F | 2500 nM | 
2 | CS(=O)(=O)Nc1ccc(CN=C(S)NCc2cccc3ccccc23)cc1F | 2600 nM | 
3 | CC(C)(C)c1ccc(CNC(=S)NCc2ccc(NC(=O)C(F)(F)F)c(F)c2)cc1 | > 30000 nM | 
4 | CS(=O)(=O)Nc1ccc(CNC(=S)NCc2ccc(-c3ccccc3)cc2)cc1F | > 30000 nM | 
5 | CC(C)(C)c1ccc(C/N=C(\S)NCc2ccc(NS(C)(=O)=O)c(C#N)c2)cc1 | 5900 nM | 
6 | COC(=O)Nc1ccc(C/N=C(\S)NCc2ccc(C(C)(C)C)cc2)cc1F |  | IC50 [2]: Not Active
7 | CCOC(=O)N/C(=N\Cc1ccc(NS(C)(=O)=O)c(F)c1)NCc1ccc(C(C)(C)C)cc1 | 6200 nM | 
8 | CC(C)(C)c1ccccc1C/N=C(\S)NCc1ccc(NS(C)(=O)=O)c(F)c1 |  | IC50 [2]: Not Active
9 | CCOC(=O)CNc1ccc(CNC(=S)NCc2ccc(C(C)(C)C)cc2)cc1F | > 30000 nM | 
10 | CC(C)(C)c1ccc(CNC(=S)NCc2ccc(NS(C)(=O)=O)c(F)c2)cc1 |  | IC50 [3]: 54 nM; EC50 [4]: 8 nM
11 | CC(C)(C)c1ccc(C/N=C(\S)NCc2ccc(NCC(=O)O)c(F)c2)cc1 |  | IC50 [5]: Not Active
12 | CC(C)(C)NC(=S)NCc1ccc(NS(C)(=O)=O)c(F)c1 | > 30000 nM | 
13 | COC(=O)CNc1ccc(CNC(=S)NCc2ccc(C(C)(C)C)cc2)cc1F | 3600 nM | 
14 | CC(C)(C)c1ccc(C/N=C(\S)NCc2ccc(N)c(F)c2)cc1 |  | IC50 [2]: Not Active
15 | CC(C)(C)c1ccc(C(C)(C)/N=C(\S)NCc2ccc(NS(C)(=O)=O)c(F)c2)cc1 | > 30000 nM | 
16 | CC(C)OC(=O)c1cc(C/N=C(\S)NCc2ccc(C(C)(C)C)cc2)ccc1NS(C)(=O)=O | > 30000 nM | 
17 | CCOC(=O)Nc1ccc(C/N=C(\S)NCc2ccc(C(C)(C)C)cc2)cc1F | > 30000 nM | 
18 | CONC(=O)c1cc(C/N=C(\S)NCc2ccc(C(C)(C)C)cc2)ccc1NS(C)(=O)=O | > 30000 nM | 
19 | CC(C)(C)c1ccc(C/N=C(\S)NCc2ccc(NS(C)(=O)=O)c(C(=O)NO)c2)cc1 | > 30000 nM | 
20 | CC(C)(C)c1ccc(C/N=C(\S)NCc2ccc3c(c2)OCO3)cc1 |  | IC50 [5]: Not Active
21 | COCC(=O)Nc1ccc(CNC(=S)NCc2ccc(C(C)(C)C)cc2)cc1F | 10900 nM | 

The remaining compounds from weak to strong by IC50 [1], led by results:

Row | IC50 [1] | Compound | also measured
22 | 2000 nM | CC(C)(C)c1ccc(CCC/N=C(\S)NCc2ccc(NS(C)(=O)=O)c(F)c2)cc1 | 
23 | 1800 nM | CC(C)(C)c1ccc(CNC(=S)NCc2ccc3[nH]ccc3c2)cc1 | 
24 | 1600 nM | CC(C)(C)c1ccc(N/C(S)=N/Cc2ccc(NS(C)(=O)=O)c(F)c2)cc1 | 
25 | 1500 nM | Cc1ccc(C/N=C(\S)NCc2ccc(NS(C)(=O)=O)c(F)c2)cc1 | 
26 | 1300 nM | Cc1cccc(CNC(=S)NCc2ccc(NS(C)(=O)=O)c(F)c2)c1 | 
27 | 1100 nM | CCc1ccc(C/N=C(\S)NCc2ccc(NS(C)(=O)=O)c(F)c2)cc1 | 
28 | 1100 nM | CS(=O)(=O)Nc1ccc(C/N=C(\S)Nc2c3ccccc3cc3ccccc23)cc1F | 
29 | 790 nM | CC(C)(C)c1ccc(CNC(=S)NCc2ccc3nc[nH]c3c2)cc1 | 
30 | 730 nM | CC(C)(C)c1ccc(C/N=C(\NC#N)NCc2ccc(NS(C)(=O)=O)c(F)c2)cc1 | 
31 | 670 nM | Cc1ccccc1C/N=C(\S)NCc1ccc(NS(C)(=O)=O)c(F)c1 | 
32 | 630 nM | CS(=O)(=O)Nc1ccc(C/N=C(\S)NCc2ccc(I)cc2)cc1F | 
33 | 570 nM | CS(=O)(=O)Nc1ccc(C/N=C(\S)NCc2ccc(Br)cc2)cc1F | 
34 | 520 nM | CC(C)c1ccc(C/N=C(\S)NCc2ccc(NS(C)(=O)=O)c(F)c2)cc1 | 
35 | 470 nM | CCCCc1ccc(CNC(=S)NCc2ccc(NS(C)(=O)=O)c(F)c2)cc1 | 
36 | 460 nM | CCCc1ccc(CNC(=S)NCc2ccc(NS(C)(=O)=O)c(F)c2)cc1 | 
37 | 370 nM | CC(C)(C)c1ccc(CCNC(=S)NCc2ccc(NS(C)(=O)=O)c(F)c2)cc1 | 
38 | 200 nM | CC(C)(C)c1cc(CNC(=S)NCc2ccc(NS(C)(=O)=O)c(F)c2)cc(C(C)(C)C)c1 | 
39 | 80 nM | CC(C)(C)c1ccc(C/N=C(\S)NCc2ccc(NS(C)(=O)=O)c(Br)c2)cc1 | 
40 | 71 nM | CC(C)(C)c1ccc(CNC(=S)NCc2ccc(NS(C)(=O)=O)c([N+](=O)[O-])c2)cc1 | 
41 | 50 nM | CC(C)(C)c1ccc(CNC(=S)NCc2ccc3nn[nH]c3c2)cc1 | 
42 | 41 nM | CC(C)(C)c1ccc(CNC(=S)NCc2ccc(NS(C)(=O)=O)c(I)c2)cc1 | 

— ChEMBL document CHEMBL1140408 (J Med Chem, 2005)
